This note sets out measurements from ChEMBL document CHEMBL2086343, “Design, synthesis and antibacterial activity of minor groove binders: the role of non-cationic tail groups” (Eur J Med Chem, 2012).

The target of one data set is hERG (KCNH2) (Homo sapiens, UniProt Q12809). As to the kind of experiment: Displacement of [3H]astemizole from human hERG transfected in HEK293 cells at 10 uM after 1 hr by scintillation counter. It counts as cell-based. The conditions noted are these: HEK293 cells transfected with human hERG, probe [3H]astemizole. Summed up:
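Membranes came from hERG-transfected HEK293 cells (grown at 37 °C, 5% CO₂), homogenised and spun at 200,000 g. About 200,000 cells per tube were incubated 1 h at 30 °C with 0.5 nM [³H]astemizole and compound at 10 µM in HEPES pH 7.4 buffer. Non-specific binding was set with 10 µM unlabelled astemizole. Samples were filtered (GF/B) and counted by scintillation. Triplicates, n = 3.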

A further data set has as its system Staphylococcus aureus. The experiment in a line: Antibacterial activity against Staphylococcus aureus. Format: functional.
Data set [1] deals with Nucleic Acid. The experiment in a line: Binding affinity to 5'GCGATATATGCG3' DNA sequence assessed as change in melting temperature by thermal denaturation assay. It counts as nucleic-acid assay. Summed up:
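Oligonucleotide and its complement at 6×10^-6 M, mixed with MGB at the chosen ratio, in 10 mM PBS pH 7.4 with 50 mM NaCl. Heated 10→80 °C and cooled 80→10 °C at 0.5 °C/min. Absorbance was read at 260 nm, and Tm was taken from the derivative maxima.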

The subject of data set [2] is Nucleic Acid. The experiment in a line: Binding affinity to HexRev DNA at <10 uM after 30 mins by DNase 1 footprinting assay. Format: nucleic-acid assay. Summed up: (§1)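 DNase I footprinting used 3'-end radiolabelled DNA (<10 nM) in 10 mM Tris-HCl pH 7.5 with 0.1 mM EDTA. It was incubated with ligand for at least 30 min at room temperature, then digested 1 min with about 0.01 units/mL DNase I (with NaCl, MgCl₂, MnCl₂). Fragments were resolved on 8% denaturing polyacrylamide/8 M urea gels and read by phosphorimaging.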

Data set [3] deals with Nucleic Acid. As to the kind of experiment: Binding affinity to HexA DNA at <10 uM after 30 mins by DNase 1 footprinting assay. It counts as nucleic-acid assay. A digest of the protocol: as §1
For data set [4], the system named is Nucleic Acid. The experiment in a line: Binding affinity to HexB DNA at <10 uM after 30 mins by DNase 1 footprinting assay. It counts as nucleic-acid assay.

Values after ≈ are worked out from the molar mass of the structure shown. Active and inactive are the calls of the source. The calls are words filed in the database; no cut-off is given here.

Chain of hERG (KCNH2) (Q12809 whole entry): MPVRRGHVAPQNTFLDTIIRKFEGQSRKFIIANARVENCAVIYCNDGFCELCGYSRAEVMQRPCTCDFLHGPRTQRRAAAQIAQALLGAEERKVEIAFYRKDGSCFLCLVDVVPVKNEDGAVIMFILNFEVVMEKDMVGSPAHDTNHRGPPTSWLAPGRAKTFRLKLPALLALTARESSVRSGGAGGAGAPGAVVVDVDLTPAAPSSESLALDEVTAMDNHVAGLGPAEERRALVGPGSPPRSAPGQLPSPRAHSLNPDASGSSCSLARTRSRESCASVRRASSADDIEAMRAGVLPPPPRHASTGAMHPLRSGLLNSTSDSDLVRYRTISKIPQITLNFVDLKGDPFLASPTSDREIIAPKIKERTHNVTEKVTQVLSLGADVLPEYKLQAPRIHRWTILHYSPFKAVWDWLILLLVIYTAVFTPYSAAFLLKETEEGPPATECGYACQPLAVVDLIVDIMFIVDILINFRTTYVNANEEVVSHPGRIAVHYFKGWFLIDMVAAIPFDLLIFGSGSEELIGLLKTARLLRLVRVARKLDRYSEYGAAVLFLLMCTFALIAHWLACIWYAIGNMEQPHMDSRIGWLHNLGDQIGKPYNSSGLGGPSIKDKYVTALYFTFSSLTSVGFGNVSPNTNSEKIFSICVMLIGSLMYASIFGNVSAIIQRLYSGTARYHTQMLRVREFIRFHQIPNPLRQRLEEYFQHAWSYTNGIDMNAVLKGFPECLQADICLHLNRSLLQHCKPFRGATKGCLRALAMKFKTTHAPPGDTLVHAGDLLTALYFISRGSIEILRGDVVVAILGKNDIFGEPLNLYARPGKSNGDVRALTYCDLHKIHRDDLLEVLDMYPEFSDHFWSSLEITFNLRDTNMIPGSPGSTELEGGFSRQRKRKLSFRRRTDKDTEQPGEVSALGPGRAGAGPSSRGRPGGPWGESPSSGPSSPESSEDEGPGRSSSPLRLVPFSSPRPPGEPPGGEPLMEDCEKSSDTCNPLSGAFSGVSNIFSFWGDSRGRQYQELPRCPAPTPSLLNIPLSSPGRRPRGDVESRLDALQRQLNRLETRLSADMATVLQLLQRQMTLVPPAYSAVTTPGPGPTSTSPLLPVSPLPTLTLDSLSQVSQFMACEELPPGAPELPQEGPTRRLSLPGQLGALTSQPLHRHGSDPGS

A word on the inhibition: it is the relative decrease from the control value, in per cent. Low readings indicate a response near the control, high ones a response far below the control. Usually MIC stands for the least concentration at which growth counts as inhibited. At hERG (KCNH2), `COc1cccc(/C=C/c2ccc(C(=O)Nc3cc(C(=O)Nc4cc(C(=O)NCCO)n(C)c4)n(C)c3)cc2)c1` came in with an inhibition at 1 h, 10 µM of 32%. Moreover, the MIC result in the data set on Staphylococcus aureus is “inactive”.

On hERG (KCNH2), `COc1cccc(/C=C/c2ccc(C(=O)Nc3cc(C(=O)Nc4cc(C(=O)NCCNC(=N)N)n(C)c4)n(C)c3)cc2)c1` returned an inhibition at 1 h, 10 µM of 69%. This compound registered an MIC in the data set with Staphylococcus aureus of 25 µM (≈ 14.6 µg/mL).

As for `COc1cccc(/C=C/c2ccc(C(=O)Nc3cc(C(=O)Nc4cc(C(=O)NCCOC(C)=O)n(C)c4)n(C)c3)cc2)c1`, the MIC entry in the data set on Staphylococcus aureus is “inactive”.

`CN/C(=N\C#N)NCCNC(=O)c1cc(NC(=O)c2cc(NC(=O)c3ccc(/C=C/c4cccc(OC)c4)cc3)cn2C)cn1C`: the inhibition at 1 h, 10 µM on hERG (KCNH2) came out at 58%. Further, the MIC result with Staphylococcus aureus is “inactive”.

Regarding `COc1ccc(/C=C/c2ccc(C(=O)Nc3cc(C(=O)Nc4cc(C(=O)NCCO)n(C)c4)n(C)c3)cn2)cc1`, the MIC entry in the data set on Staphylococcus aureus was “inactive”.

For orientation: ΔTm means the shift of the melting midpoint relative to a reference. `CN/C(=C\[N+](=O)[O-])NCCNC(=O)c1cc(NC(=O)c2cc(NC(=O)c3ccc(/C=C/c4cnc5ccccc5c4)cc3)cn2C)cn1C`: the inhibition at 1 h, 10 µM at hERG (KCNH2) came to 51%. Also, the ΔTm in the data set on Nucleic Acid [1] amounted to 16 °C. The result with Nucleic Acid [2], in the data set on Nucleic Acid [3] and in the data set on Nucleic Acid [4] was Active. Also, the MIC in the data set on Staphylococcus aureus was determined as 2.5 µM (≈ 1.65 µg/mL).

Regarding `Cn1cc(NC(=O)c2cc(NC(=O)c3ccc(/C=C/c4cnc5ccccc5c4)cc3)cn2C)cc1C(=O)NCCN1CCOCC1` [MGB-BP-3], the inhibition at 1 h, 10 µM on hERG (KCNH2) was 65%. This compound yielded an MIC against Staphylococcus aureus of 0.12 µM (≈ 0.0758 µg/mL).

Take `CN/C(=N\C#N)NCCNC(=O)c1cc(NC(=O)c2cc(NC(=O)c3ccc(/C=C/c4cnc5ccccc5c4)cc3)cn2C)cn1C`: the inhibition at 1 h, 10 µM on hERG (KCNH2) worked out at 54%. In addition, the MIC entry in the data set on Staphylococcus aureus is “inactive”.

In the case of `COc1cccc(/C=C/c2ccc(C(=O)Nc3cc(C(=O)Nc4cc(C(=O)NCCN5CCOCC5)n(C)c4)n(C)c3)cc2)c1`, the inhibition at 1 h, 10 µM on hERG (KCNH2) was 65%. In the data set on Staphylococcus aureus, this compound came in with an MIC of 2 µM (≈ 1.22 µg/mL).

Take `COc1cccc(/C=C/c2ccc(C(=O)Nc3cc(C(=O)Nc4cc(C(=O)NCCNC(=O)OC(C)(C)C)n(C)c4)n(C)c3)cc2)c1`: the inhibition at 1 h, 10 µM on hERG (KCNH2) turned out to be 36%. Also, the MIC entry in the data set on Staphylococcus aureus was “inactive”.

Turning to `CN/C(=C\[N+](=O)[O-])NCCNC(=O)c1cc(NC(=O)c2cc(NC(=O)c3ccc(/C=C/c4cccc(OC)c4)cc3)cn2C)cn1C`, the MIC result with Staphylococcus aureus was “inactive”.

In the case of `COc1ccc(/C=C/c2ccc(C(=O)Nc3cc(C(=O)Nc4cc(C(=O)NCCOC(C)=O)n(C)c4)n(C)c3)cn2)cc1`, the MIC result with Staphylococcus aureus is “inactive”.

Regarding `COc1ccc(/C=C/c2ccc(C(=O)Nc3cc(C(=O)Nc4cc(C(=O)NCCNC(=N)N)n(C)c4)n(C)c3)cn2)cc1`, the MIC result with Staphylococcus aureus was “inactive”.

`CN/C(=C\[N+](=O)[O-])NCCNC(=O)c1cc(NC(=O)c2cc(NC(=O)c3ccc(/C=C/c4ccc(OC)cc4)nc3)cn2C)cn1C` came in with an MIC against Staphylococcus aureus of 31 µM (≈ 19.9 µg/mL).

Turning to `Cn1cc(NC(=O)c2cc(NC(=O)c3ccc(/C=C/c4cnc5ccccc5c4)cc3)cn2C)cc1C(=O)NCCNC(=N)N`, the ΔTm in the data set with Nucleic Acid [1] worked out at 29 °C. The outcome with Nucleic Acid [2], with Nucleic Acid [3] and in the data set with Nucleic Acid [4] was Active. In the data set with Staphylococcus aureus, this compound displayed an MIC of 7.8 µM (≈ 4.71 µg/mL).

Turning to `COc1ccc(/C=C/c2ccc(C(=O)Nc3cc(C(=O)Nc4cc(C(=O)NCCN5CCOCC5)n(C)c4)n(C)c3)cn2)cc1`, the inhibition at 1 h, 10 µM at hERG (KCNH2) was 58%. Also, inhibition of growth against Staphylococcus aureus (MIC) required 6.25 µM (≈ 3.82 µg/mL).

In turn, `CN(C)CCCNC(=O)c1cc(NC(=O)c2cc(NC(=O)c3ccc(/C=C/c4cnc5ccccc5c4)cc3)cn2C)cn1C` displayed an inhibition at 1 h, 10 µM at hERG (KCNH2) of 60%. Also, the MIC against Staphylococcus aureus worked out at 25 µM (≈ 15.1 µg/mL).

At hERG (KCNH2), `Cn1cc(NC(=O)c2cc(NC(=O)c3ccc(/C=C/c4cnc5ccccc5c4)cc3)cn2C)cc1C(=O)NCCN` returned an inhibition at 1 h, 10 µM of 55%. Also, the MIC entry in the data set with Staphylococcus aureus is “inactive”.

Turning to `Cn1cc(NC(=O)c2cc(NC(=O)c3ccc(/C=C/c4cnc5ccccc5c4)cc3)cn2C)cc1C(=O)NCCNC(=O)C(F)(F)F`, the inhibition at 1 h, 10 µM on hERG (KCNH2) amounted to 24%. For the same compound, the MIC in the data set on Staphylococcus aureus was determined as 12.5 µM (≈ 8.22 µg/mL).
